Measurements from ChEMBL document CHEMBL1212834, “Pyrido[2,3-b]pyrazines, discovery of TRPV1 antagonists with reduced potential for the formation of reactive metabolites” (Bioorg Med Chem Lett, 2010).

How the values were obtained:
[1] = biological target: Transient receptor potential cation channel subfamily V member 1 (Homo sapiens, UniProt Q8NER1); experiment: Antagonist activity at human TRPV1 assessed as inhibition of capsaicin-induced receptor activation by FLIPR assay; assay type: functional
Transient receptor potential cation channel subfamily V member 1, sequence (Q8NER1 whole entry): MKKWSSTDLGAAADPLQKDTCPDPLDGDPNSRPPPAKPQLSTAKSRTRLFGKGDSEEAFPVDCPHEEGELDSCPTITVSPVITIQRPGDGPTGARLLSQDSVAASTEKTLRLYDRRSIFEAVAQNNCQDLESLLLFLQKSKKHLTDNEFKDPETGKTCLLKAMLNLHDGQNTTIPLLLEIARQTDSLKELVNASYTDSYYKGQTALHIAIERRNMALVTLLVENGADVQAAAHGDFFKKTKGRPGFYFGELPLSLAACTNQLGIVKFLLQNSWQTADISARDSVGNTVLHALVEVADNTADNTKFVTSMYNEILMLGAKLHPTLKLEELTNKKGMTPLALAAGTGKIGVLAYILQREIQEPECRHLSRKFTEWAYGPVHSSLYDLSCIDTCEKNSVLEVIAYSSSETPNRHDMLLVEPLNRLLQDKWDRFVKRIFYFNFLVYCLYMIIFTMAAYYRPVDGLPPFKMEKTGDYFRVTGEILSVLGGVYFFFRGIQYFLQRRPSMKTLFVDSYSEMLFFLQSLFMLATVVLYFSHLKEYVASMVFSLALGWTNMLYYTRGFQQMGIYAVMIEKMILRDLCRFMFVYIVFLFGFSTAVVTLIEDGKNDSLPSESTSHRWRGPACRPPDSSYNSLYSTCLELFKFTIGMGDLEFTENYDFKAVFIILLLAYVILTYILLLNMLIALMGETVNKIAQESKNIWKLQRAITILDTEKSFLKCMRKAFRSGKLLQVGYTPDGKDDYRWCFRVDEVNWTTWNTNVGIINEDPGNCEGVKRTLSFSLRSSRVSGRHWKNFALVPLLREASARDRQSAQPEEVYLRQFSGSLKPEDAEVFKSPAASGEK
Method in brief: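 Human TRPV1 activated by capsaicin; inhibition read by FLIPR. IC50 is the mean of ≥3 experiments.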

[2] = Plasma concentration in rat complete Freund's adjuvant-induced inflammation model at 1 mg/kg, po QD for 3 consecutive days measured at 2 hrs post dose on day 1; assay type: ADME, organism-based; set-up: dose 1 mg/kg, route oral
Method in brief: (§1)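 CFA (200 µL) injected intraplantar into left hind paw; next day rats dosed orally once daily for three consecutive days (1, 3 or 10 mg/kg, suspension in 0.5% methocel). Separate cohort: plasma sampled each day 2 h after dosing.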

[3] = Plasma concentration in rat complete Freund's adjuvant-induced inflammation model at 3 mg/kg, po QD for 3 consecutive days measured at 2 hrs post dose on day 1; assay type: ADME, organism-based; set-up: dose 3 mg/kg, route oral; method in brief: as §1
[4] = Metabolic stability in rat liver microsomes assessed as compound remaining after 10 min; assay type: ADME, Microsome; conditions: read-out: Stability
Rattus norvegicus [5] = experiment: Antiinflammatory activity in Sprague-Dawley rat assessed as inhibition of carrageenan-induced thermal hyperalgesia at 3 mg/kg, po administered 3.5 hrs after carrageenan challenge measured after 5 hrs; assay type: functional
Method in brief: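 Rat carrageenan-induced thermal hyperalgesia. Dosed orally as a suspension in 0.5% methocel; % inhibition reported at each dose.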

Rattus norvegicus [6] = experiment: Plasma concentration in Sprague-Dawley rat carrageenan-induced thermal hyperalgesia model at 1 mg/kg, po; assay type: ADME, organism-based; set-up: dose 1 mg/kg, route oral; conditions: in vivo
Method in brief: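 Plasma sampled immediately after the carrageenan thermal hyperalgesia experiment, following oral dosing as a suspension in 0.5% methocel.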

[7] = Clearance in rat at 1 mg/kg, iv; assay type: ADME, organism-based; set-up: dose 1 mg/kg, route intravenous; conditions: in vivo
Method in brief: (§2)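 IV PK at 1 mg/kg, given as a solution in 3:1 PEG300:water. Plasma half-life, clearance and volume of distribution derived.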

[8] = Cmax in rat at 1 mg/kg, po; assay type: ADME, organism-based; set-up: dose 1 mg/kg, route oral; conditions: in vivo
Method in brief: (§3)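 Oral PK at the dose in the line, given as a suspension in 0.5% methocel. […] Reported as mean ± error.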

[9] = AUC (0 to 24 hrs) in rat at 1 mg/kg, po; assay type: ADME, organism-based; set-up: time < 24 hr, dose 1 mg/kg, route oral; conditions: plasma; method in brief: as §3
[10] = Half life in dog at 1 mg/kg, iv; assay type: ADME, organism-based, Canis lupus familiaris; set-up: dose 1 mg/kg, route intravenous; conditions: in vivo; method in brief: as §2
[11] = Clearance in dog at 1 mg/kg, iv; assay type: ADME, organism-based, Canis lupus familiaris; set-up: dose 1 mg/kg, route intravenous; conditions: in vivo; method in brief: as §2
[12] = Oral bioavailability in dog at 1 mg/kg; assay type: ADME, organism-based, Canis lupus familiaris; conditions: in vivo
Method in brief: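 Oral bioavailability from a 1 mg/kg po dose (suspension in 0.5% methocel), compared against a 1 mg/kg iv dose (solution in 3:1 PEG300:water).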

[13] = AUC (0 to 24 hrs) in dog at 1 mg/kg, po; assay type: ADME, organism-based, Canis lupus familiaris; set-up: time < 24 hr, dose 1 mg/kg, route oral; conditions: plasma; method in brief: as §3
[14] = Half life in rhesus monkey at 1 mg/kg, iv; assay type: ADME, organism-based, Macaca mulatta; set-up: dose 1 mg/kg, route intravenous; conditions: in vivo; method in brief: as §2
[15] = Plasma concentration in rat complete Freund's adjuvant-induced inflammation model at 10 mg/kg, po QD for 3 consecutive days measured at 2 hrs post dose on day 1; assay type: ADME, organism-based; set-up: dose 10 mg/kg, route oral; method in brief: as §1
[16] = biological target: T1, Amine oxidase [flavin-containing] A (Homo sapiens, UniProt P21397); experiment: Inhibition of MAOA
T1 sequence (P21397 whole entry): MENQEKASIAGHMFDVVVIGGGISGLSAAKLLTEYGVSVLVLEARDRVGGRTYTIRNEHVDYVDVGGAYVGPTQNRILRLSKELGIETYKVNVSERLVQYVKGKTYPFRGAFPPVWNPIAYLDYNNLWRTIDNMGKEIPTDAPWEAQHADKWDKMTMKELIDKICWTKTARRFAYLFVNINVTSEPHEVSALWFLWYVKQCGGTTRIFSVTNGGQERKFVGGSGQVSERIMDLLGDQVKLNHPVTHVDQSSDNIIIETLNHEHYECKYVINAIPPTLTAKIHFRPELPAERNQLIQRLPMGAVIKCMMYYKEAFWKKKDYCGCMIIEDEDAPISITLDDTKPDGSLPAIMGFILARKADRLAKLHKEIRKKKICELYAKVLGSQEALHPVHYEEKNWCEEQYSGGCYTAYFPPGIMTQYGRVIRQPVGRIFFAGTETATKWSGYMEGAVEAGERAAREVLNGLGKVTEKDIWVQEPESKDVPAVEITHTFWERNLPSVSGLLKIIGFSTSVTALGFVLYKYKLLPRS
Method in brief: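 Off-target panel of more than 160 receptors, ion channels, transporters and kinases, which included MAO.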

[17] = AUC (0 to 24 hrs) in rat brain at 10 mg/kg, po; assay type: ADME, organism-based; set-up: time < 24 hr, dose 10 mg/kg, route oral
[18] = Ratio of drug level in brain to plasma in rat at 10 mg/kg, po; assay type: ADME, organism-based; set-up: dose 10 mg/kg, route oral; conditions: read-out: BPR
[19] = Plasma concentration in rat complete Freund's adjuvant-induced inflammation model at 1 mg/kg, po QD for 3 consecutive days measured at 2 hrs post dose on day 2; assay type: ADME, organism-based; set-up: dose 1 mg/kg, route oral; method in brief: as §1
[20] = Plasma concentration in rat complete Freund's adjuvant-induced inflammation model at 10 mg/kg, po at 2 hrs on third day; assay type: ADME, organism-based; set-up: dose 10 mg/kg, route oral; method in brief: as §1
Liver microsomes [21] = experiment: Metabolic stability in rat liver microsomes assessed per mg of protein at 8.1 mg/kg, po after 2 to 24 hrs; assay type: ADME, organism-based, Microsome; set-up: dose 8.1 mg/kg, route oral
[22] = Apparent permeability across MDCK cell membrane; assay type: ADME, cell-based, Canis lupus familiaris; conditions: dog
Method in brief: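 Permeability across MDCK cell monolayers, reported as Papp. Efflux ratio calculated as (B→A)/(A→B).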

Canis familiaris = species: Canis familiaris; experiment: Cardiotoxicity in dog assessed as effect on ECG intervals at plasma concentration of up to 24 uM; assay type: toxicity, organism-based, Canis lupus familiaris
Liver microsomes [23] = experiment: Metabolic stability in human liver microsomes assessed per mg of protein after 1 hr
Plasma = experiment: Covalent protein binding in rat assessed per mg of protein at 8.1 mg/kg, po after 2 to 24 hrs; conditions: in vivo

`NC(=O)c1cnc(-c2cnc3c(Nc4ccc(C(F)(F)F)cn4)ccnc3n2)c(C(F)(F)F)c1` gave an IC50 [1] of 0.0008 µM, a concentration at 2 h [2] of 270 nM and a concentration at 2 h [3] of 1200 nM. The remaining at 10 min [4] was 100%, the inhibition in vivo at 3 mg/kg (Rattus norvegicus [5]) was 74% and the concentration (Rattus norvegicus [6]) was 240 nM. The clearance [7] was 25 mL/min/kg, the Cmax [8] was 300 nM and the AUC(0-t) at 24 h [9] was 1.4 µM·h. It also gave a half-life [10] of 1.5 h, a clearance [11] of 7.4 mL/min/kg and a bioavailability [12] of 57%. It also gave an AUC(0-t) at 24 h [13] of 2.7 µM·h, a half-life [14] of 4.4 h and a concentration at 2 h [15] of 2430 nM. For the same compound, the IC50 [16] was 2.4 µM, the AUC(0-t) at 24 h [17] was 3.4 µM·h and the Kp [18] was 0.1. The concentration at 2 h [19] was 360 nM, the concentration at 2 h [20] was 4240 nM and the Stability (Liver microsomes [21]) was under 10 pmol. The Papp [22] was 34 ×10⁻⁶ cm/s, the Activity (Canis familiaris) was “Non-toxic” and the Stability (Liver microsomes [23]) was 8 pmol. For the same compound, the covalent protein binding (Plasma) was under 10 pmol/mg.
